Assay results from paper PMC7250216 (Biomedicine & pharmacotherapy = Biomedecine & …, 2020).
Bridges are numbered along the chain shown (N, C = ends). Where no end group is shown, it is not given here.

What was measured:
[1] = system: membrane hyperpolarization in qV1aR-expressing CHO cells; format: cell-based, Chinese hamster
[2] = system: intracellular Ca2+ mobilization in mV1aR-expressing CHO cells; format: cell-based, Chinese hamster; settings: 1 μM final concentration
Outline: (§1)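 Stably receptor-transfected CHO-K1 cells were plated at 0.3 million cells/mL and grown overnight. They were loaded for 60 min at 37°C with 4 μM Fluo-3 AM and 0.04% pluronic acid in Locke's buffer (pH 7.4, 2.3 mM CaCl2, 0.5 mM probenecid), then washed four times. Thapsigargin (1 μM final) was given for 5 min. After 60 s baseline, peptide was added and read at ex 488/em 538 nm every 2 s for 200 s.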

[3] = system: membrane hyperpolarization in mV1aR-expressing CHO cells; format: cell-based, Chinese hamster
[4] = system: intracellular Ca2+ mobilization in hV1aR-expressing CHO cells; format: cell-based, Chinese hamster; settings: 1 μM final concentration
Outline: as §1

[5] = system: membrane hyperpolarization in hV1aR-expressing CHO cells; format: cell-based, Chinese hamster
[6] = system: intracellular Ca2+ mobilization in qV1aR-expressing CHO cells; format: cell-based, Chinese hamster; settings: 1 μM final concentration
Outline: as §1

[7] = system: untransfected CHO-K1 cells; settings: ref 35 (Pierce et al. 2020); cited from earlier work
[8] = system: marmoset vasopressin receptor 1a (mV1aR); test: FLIPR Membrane Potential; format: cell-based, marmoset (Callithrix jacchus); settings: mV1aR expressing cells
Outline: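 CHO-K1 cells stably expressing the species' V1aR were plated at 0.3 million cells/mL and grown overnight. They were loaded with FMP Blue in Locke's buffer (pH 7.4, 2.3 mM CaCl2) for 45 min at 37°C. After 60 s baseline, log concentrations of peptide were added, with all peptides run in parallel on one plate. Reads were ex 530/em 565 nm every 2 s for 200 s.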

[9] = system: non-transfected CHO-K1 cells; settings: ref 35 (Pierce et al. 2020); cited from earlier work

With `C/C=C(/C)C(=O)O[C@H]1C(C)=C2[C@H]([C@@H]1OC(=O)CCCCCCC)[C@@](C)(OC(C)=O)C[C@H](OC(=O)CCC)[C@@]1(O)[C@H]2OC(=O)[C@@]1(C)O` [thapsigargin] the “effect of pretreatment on AVP and OT-analog induced membrane hyperpolarization” value [1] was “eliminated”, the “effect of pretreatment on AVP and OT-analog induced calcium mobilization” value [2] was “blocked” and the “effect of pretreatment on AVP and OT-analog induced membrane hyperpolarization” value [3] was “eliminated”. For the same compound, the “effect of pretreatment on AVP and OT-analog induced calcium mobilization” value [4] was “blocked”, the “effect of pretreatment on AVP and OT-analog induced membrane hyperpolarization” value [5] was “eliminated” and the “effect of pretreatment on AVP and OT-analog induced calcium mobilization” value [6] was “blocked”.

In the case of `Clc1ccccc1C(c1ccccc1)(c1ccccc1)n1cccn1` [TRAM-34], the “effect of pretreatment on AVP and OT-analog induced membrane hyperpolarization” value [1] is reported as “most effective inhibition”, the “effect on SKA-31-induced membrane hyperpolarization” value [1] is reported as “inhibited” and the “effect of pretreatment on AVP and OT-analog induced membrane hyperpolarization” value [3] is reported as “most effective inhibition”. For the same compound, the “effect on SKA-31-induced membrane hyperpolarization” value [3] was “inhibited”, the “effect of pretreatment on AVP and OT-analog induced membrane hyperpolarization” value [5] was “most effective inhibition” and the “effect on SKA-31-induced membrane hyperpolarization” value [5] was “inhibited”.

In the case of “apamin: selective inhibitor of SKCa channels (CNCKAPETALCARRCQQH-NH2; disulfide 1-11, 3-15; UniProt P01500 28-45, looked up)”, the “inhibition of AVP or OT-analog induced membrane hyperpolarization” value [1] is reported as ≤ 10%, the “inhibition of AVP or OT-analog induced membrane hyperpolarization” value [3] is reported as ≤ 10% and the “effect on AVP or Pro^8-OT-induced hyperpolarizing response” value [5] is reported as “did not markedly affect”. The “reduction of Leu^8-OT-induced membrane hyperpolarization” value [5] was ~ 50%.

In the case of `CC(=O)OCOC(=O)CN(CC(=O)OCOC(C)=O)c1ccccc1OCCOc1ccccc1N(CC(=O)OCOC(C)=O)CC(=O)OCOC(C)=O` [BAPTA-AM, 1,2-Bis(2-aminophenoxy)ethane-N,N,N′,N′-tetraacetic acid tetrakis (acetoxymethyl ester)], the “effect of pretreatment on AVP and OT-analog induced membrane hyperpolarization” value [1] is reported as “blocked”, the “effect of pretreatment on AVP and OT-analog induced membrane hyperpolarization” value [3] is reported as “blocked” and the “effect of pretreatment on AVP and OT-analog induced membrane hyperpolarization” value [5] is reported as “blocked”.

In the case of `N=C(N)NCCC[C@H](NC(=O)[C@@H]1CCCN1C(=O)[C@@H]1CSSC[C@H](N)C(=O)N[C@@H](Cc2ccc(O)cc2)C(=O)N[C@@H](Cc2ccccc2)C(=O)N[C@@H](CCC(N)=O)C(=O)N[C@@H](CC(N)=O)C(=O)N1)C(=O)NCC(N)=O` [AVP, Arginine vasopressin], the induced hyperpolarizing response [7] is listed as “absence”, the “shape of concentration response curve, membrane hyperpolarization” value [8] is listed as “U-shaped concentration response curve” and the “Ca2+ mobilization” value [9] is listed as “did not mobilize”.

With `CC(C)(O)[C@H]1O[C@H]2CC[C@@]3(C)[C@@](O)(CC[C@H]4Cc5c([nH]c6ccccc56)[C@@]43C)C2=CC1=O` [paxilline] the “effect on NS-1619-induced membrane hyperpolarization” value [1] was “inhibited”, the “inhibition of AVP or OT-analog induced membrane hyperpolarization” value [1] was 15-30% and the “effect of pretreatment on AVP and OT-analog induced membrane hyperpolarization” value [3] was “little to no effect”. For the same compound, the “effect on NS-1619-induced membrane hyperpolarization” value [3] was “inhibited”, the “effect of pretreatment on AVP and OT-analog induced membrane hyperpolarization” value [5] was “little to no effect” and the “effect on NS-1619-induced membrane hyperpolarization” value [5] was “inhibited”.
